# High-throughput results deposited in PubChem by several laboratories.
# Hits are enriched below; roughly 3.6% of the tested compounds scored in any of these assays.
# Yeast growth inh: growth inhibitors of yeast BB579 in restrictive medium, primary screen, yeast lifespan-shortening project, S. cerevisiae. OD615, 48 h. inhibition, % at 10 µM. 140,000 compounds, 0.51% hits;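 active = inhibition above a set limit, 3 SD over the mean compound inhibition, cut at about 44% in these data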
#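 Test system: Saccharomyces cerevisiae DeaD strain BB579, replicative lifespan model yeast | Buffer or medium: Restrictive CSMM-D medium | Doses: One dose, 10 µM compound with 0.25% DMSO | Incubation: 48 h exposure, 30 °C | Detection: Culture absorbance at 615 nm | Control set: Amphotericin B at 10 µg/mL as positive control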
# Measles CPE: compounds protecting cells from measles virus cytopathic effect, primary screen, measles RdRp inhibitor project, single point, MLSMR library, absorbance. Measles virus-infected cells, CPE protection. protection (pct of control), % at 4 µM. 140,000 compounds, 1.5% hits. AID 841, 2007; in the data active = protection mostly above about 24%, no sharp cut-off; inactive = mostly below about 26%
# RAM inhibit: inhibitors of the yeast RAM network, primary screen, dse1pr::URA3 reporter, 5-FOA selection; S. cerevisiae dse1pr::URA3 reporter, 5-FOA growth OD615, 2 d; analog-sensitive cbk1-as2 kinase mutant strain; inhibition, % at 50 µM; 190,000 compounds, 1.8% hits;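 active = inhibition above a set limit, 3 SD over mean compound inhibition, cut at about 8.4% in these data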;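 also: inhibition rescues growth on 5-FOA so higher OD means more RAM inhibition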
# Yeast life ext: compounds extending yeast replicative lifespan, primary screen, S. cerevisiae, OD615. S. cerevisiae growth with nicotinamide; deaD strain in restrictive glucose medium. inhibition of the nicotinamide effect, % at 10 µM. 130,000 compounds, 0.68% hits. AID 775, 2007;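 active = inhibition above a set limit, placed 3 SD over the median of all compounds, cut at about 26% in these data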
#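 Measured by: optical density (absorbance) at 615 nm; System: modified budding yeast, DeaD strain; Medium: restrictive CSMM-D dextrose medium; Timing: 4 h preincubation then 48 h treatment at 30 °C.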
# Hits are given with their value; . = inactive; / = no result shown.
SMILES,Yeast growth inh,Measles CPE,RAM inhibit,Yeast life ext
Cc1ccc(/C=N/n2c(C)nc3ccccc3c2=O)s1,/,/,.,/
C/C(=N\NC(=O)CSc1nc2ccccc2s1)c1ccco1,.,.,.,.
CNc1ccc(Br)cc(C(=O)/C=C/c2ccc3c(c2)OCO3)c1=O,.,54,.,.
COc1ccc(/C=C(\CC(=O)O)c2nc3ccccc3o2)cc1,/,/,9.6,/
Cc1ccc(S(=O)(=O)Nc2ccccc2/C=N/c2nc3ccccc3n2C(C)C)cc1,.,.,.,53.4
O=C(Nc1ncc2c(n1)-c1ccccc1CC2)c1cccs1,/,/,.,/
COc1ccccc1N(C)S(=O)(=O)c1ccc(Cl)c(C(=O)OCc2c(C)noc2C)c1,/,/,11.0,/
CC1CCN(C(=O)c2ccc(-n3cnnn3)cc2)CC1,.,39.9,.,/
COc1ccc(C2=NC(CO)(CO)CO2)cc1,/,/,.,/
COc1ccc(CCN2C(=O)N(c3ccc(OC)cc3)C(=O)C2CC(=O)Nc2ccccc2)cc1 (configuration not stated),/,/,9.1,/
Cc1ccc(-n2c(C)cc(C(=O)NS(=O)(=O)c3ccc(C)cc3)c2C)cc1,.,.,8.6,.
CCOC(=O)c1nn(-c2ccccc2)c2nnc(Cc3ccc(C)cc3)c(=O)n12,.,.,.,.
CCN1C(=O)C(CC(=O)NC2CCCCC2)N(CC)C1=O (configuration not stated),.,50,.,.
CC1CCCCN1S(=O)(=O)c1ccc(C(=O)Nc2ccccc2-c2nc3ccccc3[nH]2)cc1 (configuration not stated),.,.,.,.
CCOc1ccc(/C=C/[N+](=O)[O-])c2ccccc12,56,.,.,.
Cc1cc(=O)[nH]c(Sc2c(-c3ccccc3)c3ccccc3[nH]c2=O)n1,.,.,8.7,.
O=C(Nc1nc2ccccc2s1)c1ccc(N2CCCCC2)c([N+](=O)[O-])c1,.,.,.,.
COc1ccc(NC(=O)c2ccc(-n3nc(C)cc3C)cc2)cc1OC,.,49.0,.,.
CCOC(=O)c1c(C)oc2c1c(C=NCc1ccccn1)c(O)c1ccccc12,.,.,.,31
COC(=O)c1ccc(COC(=O)CNS(=O)(=O)c2ccc(C)cc2)cc1,/,/,.,/
COC(=O)[C@@H]1C[C@H]1[C@@H](NC(=O)c1ccccc1)c1ccccc1,.,.,.,.
COc1cccc(C(=O)/C=C/c2ccc(SC)cc2)c1,.,.,9.2,.
Cc1ccc(S(=O)(=O)N2CCC(C(=O)O)CC2)cc1,/,/,.,/
c1ccc(-c2cccc(-c3ccccn3)n2)nc1,99,.,.,.
CC(=O)OCCNc1cc(N2CCN(C)CC2)c2noc3c2c1C(=O)c1ccccc1-3,.,.,10,.
SMILES,Yeast growth inh,Measles CPE,RAM inhibit,Yeast life ext
C/C(=N/NS(=O)(=O)c1ccc(Cl)cc1)c1cccc(NC(=O)c2ccc(Cl)cc2Cl)c1,.,.,.,.
CCOC(=O)c1ccc(N=c2sc(C(=O)OC)cc(=O)n2Cc2ccco2)cc1,.,.,8.6,.
COC(=O)c1ccccc1NC(=O)CCCn1nc([N+](=O)[O-])c(Br)c1C,/,/,.,/
CC1CCN(c2nc(/C=C/c3ccccc3)nc3ccccc23)CC1,91,.,.,.
O=C(CCN1C(=O)c2ccccc2C1=O)N1CCN(C2c3ccccc3-c3ccccc32)CC1,.,.,.,.
CCOC(=O)c1c(NC(=O)CSc2nnnn2CC)sc(C)c1C,.,.,8.9,.
COc1ccc2c(c1)[nH]c1c(Cl)ncnc12,61,.,.,.
COc1ccc(N(CC(=O)NCCSCc2ccco2)S(=O)(=O)c2ccccc2)cc1,/,/,9.3,/
O=C(c1nc2ncccn2n1)N1CCN(c2ccccc2)CC1,.,43,.,.
CCN(CC)S(=O)(=O)c1ccc(Cl)c(C(=O)Oc2cccc(-c3cnc4ccccc4n3)c2)c1,.,31.4,.,.
Cc1ccc(N(CCC#N)C(=O)CN2C(=O)NC(Cc3ccccc3)C2=O)cc1 (configuration not stated),/,/,.,/
CCn1ncc(Br)c1C(=O)Nc1ccc(F)c([N+](=O)[O-])c1,.,.,.,.
COc1ccc(CNC(=O)CN(c2ccc(OC)cc2)S(=O)(=O)c2c(C)nn(C)c2C)cc1,.,.,.,.
OCCNc1nc2ccccc2n1CCN1CCCCC1,.,47,.,/
COc1ccc(CNC(=O)Nc2cccs2)cc1OC,.,.,.,.
CC(=O)Nc1ccc(/C=N/NC(=O)CNC(=O)c2ccccc2)cc1,/,/,.,/
O=C1NCC2=C1C(c1ccc(Br)cc1)Nc1ccccc1N2 (configuration not stated),.,.,.,91.9
CC(C)c1nnc(NC(=O)CSc2nnc(NC(=O)c3c(F)cccc3F)s2)s1,/,/,10,/
CCCn1c(/N=C/c2ccc3c(c2)OCO3)nc2ccccc21,.,32,.,.
Cn1c(=O)c2c(ncn2CCCNC2=CC(C)(C)CC(=O)C2)n(C)c1=O,.,17,.,.
CC1=[N+](C)N(c2ccccc2)C(=O)C1N=Cc1c(Cl)cccc1Cl (configuration not stated),.,.,.,35
CCN(CC)CCN(C(=O)c1ccc(CN2CCCCC2)o1)C(C(=O)NC1CCCCC1)c1ccc(F)cc1 (configuration not stated),/,/,.,/
COc1ccc(N=Nc2nc(-c3ccccc3)c(-c3ccccc3)[nH]2)cc1,.,.,10.8,.
COc1cc(C(=O)OC2CSCC2NC(=O)c2ccccc2)cc(OC)c1OC (configuration not stated),/,/,.,/
Clc1ccc(CCNc2nc3ccccc3s2)cc1,68,.,.,.
SMILES,Yeast growth inh,Measles CPE,RAM inhibit,Yeast life ext
O=C(CNC(=O)c1cccc(Cl)c1)N/N=C/C=C/c1ccccc1,.,.,.,.
CCOC(=O)c1c(NC(=O)/C=C/C(=O)O)sc(C)c1-c1ccc(Cl)cc1,/,/,.,/
CCN(CC)S(=O)(=O)c1ccc(/C=C/C(=O)OCC(=O)Nc2ccc(S(N)(=O)=O)cc2)cc1,.,28,.,.
CCCC(=O)n1nc(-c2ccc(C)cc2)nc1NCc1ccco1,/,/,.,/
CCNC(=S)N1CCN(CCN=CC2=C(O)CC(c3cccs3)CC2=O)CC1 (configuration not stated),.,.,.,.
CC1(C)CC(=O)C(C=NCCN2CCN(C(=S)Nc3ccccc3)CC2)=C(O)C1,.,.,.,.
